Most compounds without a hit are left out; they make up all but 2.9% or so of the library.
SENP7 inh: inhibitors of human SENP7 protease; Q9BQF6; recombinant SENP7, Z-RLRGG-aminoluciferin luminescence, 40 min; inhibition, % at 5 µM; 330,000 tested, 1.5% active; AID 434973;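 active means inhibition above about 50% at the single test dose, limit read from the data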;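 further: plate controls were DMSO with enzyme for no effect and no enzyme buffer wells for full effect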
SENP8 block-1: inhibitors of human SENP8 protease | 360,000 tested, 0.64% active | Q96LD8 | recombinant SENP8, Nedd8 substrate fluorescence | inhibition, % at 20 µM; in the data active means inhibition mostly above about 40%, no sharp cut-off; inactive means mostly below about 27%
Target sequence (Q96LD8 whole entry, looked up): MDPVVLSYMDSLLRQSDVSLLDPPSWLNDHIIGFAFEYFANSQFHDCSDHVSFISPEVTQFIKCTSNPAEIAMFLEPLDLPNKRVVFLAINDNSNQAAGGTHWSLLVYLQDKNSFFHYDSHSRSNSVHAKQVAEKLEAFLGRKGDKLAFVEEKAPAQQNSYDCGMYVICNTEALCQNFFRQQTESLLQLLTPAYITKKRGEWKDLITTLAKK
HSP90 inh: blocks HSP90-mediated luciferase refolding in reticulocyte lysate; Rabbit reticulocyte lysate, luciferase refolding luminescence, 3 h; inhibition, % at 5.6 µM; 290,000 tested, 0.91% active;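 active means inhibition above the screen-wide mean plus 3 SD, computed separately per campaign, cut at about 16% in these data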;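 further: 0% = DMSO wells and 100% = 60 µM geldanamycin wells; inhibitors lower the luminescence because luciferase stays unfolded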
SENP8 block-2: SENP8 protease inhibition; Q96LD8; purified SENP8, Z-RLRGG-aminoluciferin cleavage, luminescence; inhibition, % at 10 µM; 330,000 tested, 1.2% active; in the data active means inhibition above about 50%
SENP6 block: inhibitors of human SENP6 protease; Recombinant SENP6 catalytic domain, aminoluciferin luminescence; inhibition, % at 10 µM; 330,000 tested, 1.8% active;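 active means inhibition above about 50% at the single tested dose, limit read from the data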;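 further: plate controls were DMSO wells with enzyme for no effect and DMSO wells lacking enzyme for full effect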
SENP1 FRET inh: SENP1 (human) catalytic domain inhibition; recombinant SENP1 catalytic domain, CyPet-SUMO1-YPet FRET cleavage; inhibition, % at 10 µM; 360,000 tested, 0.21% active; AID 624204;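 active means inhibition at least 30% at 10 µM, raw YFP signal under a set limit, fluorescence ratio 0.5 to 1.5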;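 further: 0% = enzyme with DMSO and 100% = no enzyme wells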
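Assay system: hSENP1 catalytic domain, recombinant. Amount: SENP1 enzyme, 20 pM final. Schedule: 50 min reaction, RT, dark. Technique: FRET, CFP and YFP emission. Control set: no-enzyme wells low, DMSO-plus-enzyme wells high control.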
SENP8 confirm: confirmation of human SENP8 protease inhibitors | shares compounds with SENP7 inh | Recombinant SENP8, Z-RLRGG-aminoluciferin luminescence, 60 min | inhibition, % at 12.5 µM | 6,200 tested, 40% active | AID 488912;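 active means mean inhibition across replicates above about 50%, limit read from the data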
SENP6 confirm: human SENP6 inhibition, confirmed. AID 488915. recombinant SENP6, Z-RLRGG-aminoluciferin luminescence. 6,200 tested, 58% active. shares compounds with SENP7 inh. inhibition, % at 12.5 µM
SENP7 confirm: confirmation of human SENP7 protease inhibitors. 6,200 tested, 69% active. inhibition, % at 12.5 µM. recombinant SENP7, Z-RLRGG-aminoluciferin luminescence, 40 min. shares compounds with SENP7 inh. AID 488917
Casp3 select: selectivity test for SENP inhibitors: human caspase-3 inhibition. 6,200 tested, 60% active. purified caspase-3, Z-DEVD-aminoluciferin luminescence, 60 min. inhibition, % at 12.5 µM. AID 488918. shares compounds with SENP7 inh;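 active means mean inhibition above about 50%, limit read from the data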;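 further: plate controls were enzyme with DMSO for no effect and wells without caspase-3 for full effect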
Target sequence (P42574 28-227 limits assumed): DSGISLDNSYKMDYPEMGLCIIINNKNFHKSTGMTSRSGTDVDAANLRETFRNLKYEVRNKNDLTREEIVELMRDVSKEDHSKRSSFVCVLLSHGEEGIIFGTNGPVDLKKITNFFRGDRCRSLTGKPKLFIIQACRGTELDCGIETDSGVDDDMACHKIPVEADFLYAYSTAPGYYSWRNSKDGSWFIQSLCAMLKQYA
SENP luc ctr: counter-screen for SENP inhibitors: luminescence interference; shares compounds with SENP7 inh; Pre-incubated SENP8/Z-RLRGG-aminoluciferin, luciferase luminescence interference; inhibition, % at 12.5 µM; 6,200 tested, 39% active; AID 488919;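 active means mean inhibition above about 50% when retested at one dose, limit read from the data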;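 further: plate controls were DMSO wells with completed reaction for no effect and substrate without enzyme for full effect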
An asterisk follows results filed as active; / = no result shown.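 How the source made its calls, unless noted: active means mean inhibition above about 50% in the one-dose retest (limit read from the data); inactive means the rest.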

SMILES	SENP7 inh	SENP8 block-1	HSP90 inh	SENP8 block-2	SENP6 block	SENP1 FRET inh	SENP8 confirm	SENP6 confirm	SENP7 confirm	Casp3 select	SENP luc ctr
CC(C)OCCCNC(=O)c1ccc(CN2CCc3ccccc3C2)cc1	0	7	3	-9	-17	2	/	/	/	/	/
CCN(CC)CCCNC(=O)c1ccc(S(=O)(=O)Nc2ccc(C)c(C)c2)cc1	4	31	/	-5	-4	5	/	/	/	/	/
Cc1ccc(C(=O)Nc2cccc3cccnc23)cc1Br	55*	4	/	-5	4	-2	-2	2	9	23	12
CC1Sc2ccc(C(=O)OCc3ccccc3Cl)cc2NC1=O (stereo not drawn)	70*	-9	/	6	55*	-1	-24	-11	-1	2	-5
S=C(Nc1cccc(Cl)c1)Nc1cccc2cnccc12	/	-204	5	/	/	-26	/	/	/	/	/
COc1cc(-c2nc3ccccc3s2)ccc1O	89*	-272	3	94*	94*	-171	95*	96*	102*	88*	95*
CSc1ccc(/C=N/NC(=O)c2ccc(C)c(C)c2)cc1	-1	-100	4	-6	-28	-1	/	/	/	/	/
Oc1ccc(/C=N/Nc2cccc3cccnc23)c(O)c1	77*	-22	5	82*	89*	-38	73*	89*	99*	65*	20
Cc1ccc(-n2nnc(-c3cccnc3Cl)n2)cc1	76*	12	10	52*	74*	-2	36	52*	42	38	17
CCOC(=O)c1c(-c2ccc(F)cc2)csc1NC(=O)C1CC=CCC1C(=O)O (stereo not drawn)	-9	-3	4	-8	-18	3	/	/	/	/	/
COc1c(O)cc2oc(-c3ccc(O)cc3)cc(=O)c2c1O	59*	23	/	49	57*	-4	63*	60*	88*	71*	71*
O=C(Nc1ccc(N2CCN(C(=O)c3ccc(Cl)cc3)CC2)cc1)c1ccc2c(c1)OCCO2	0	8	3	-9	-11	1	/	/	/	/	/
CS(=O)(=O)c1ccccc1-c1nc(-c2cccc(Cl)c2)no1	-1	9	-2	-3	-22	11	/	/	/	/	/
O=C(Oc1ccc(=O)[nH]n1)c1ccccc1	/	22	/	/	/	3	/	/	/	/	/
CCn1ccc(C(=O)Nc2ccc(N(C)C(C)=O)cc2)n1	-2	28	-2	-6	8	3	/	/	/	/	/
O=C(Nc1cccc(C(=O)N2CCOCC2)c1)C1CCCC1	/	5	/	/	/	1	/	/	/	/	/
Cc1ccc(-n2c(C)cc(C(=O)CSc3nnnn3C)c2C)cc1	69*	7	8	60*	29	1	80*	78*	95*	79*	76*
Cc1cc(C(=O)Nc2ccc([N+](=O)[O-])cn2)cs1	51*	2	-4	28	51*	2	28	41	77*	75*	12
Cc1csc(NC(=O)c2sccc2C)n1	96*	-11	2	91*	95*	2	95*	95*	101*	98*	94*
COn1c(-c2ccccc2)nc2ccc(Cl)cc21	23	-22	-2	22	54*	2	39	39	72*	39	44

High-throughput results: PubChem BioAssay, several laboratories
